Columns and labels:
[1] = folding enthalpy; higher = less favourable; fluorescence melt of hairpins on a sequencing array, two-state fit; conditions: sodium 0.088 M
Procedure, shortened: (§1)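 Library hairpins on a sequenced MiSeq flow cell carried annealed Cy3 and quencher oligos, and their Cy3 fluorescence was imaged in 50 mM Na-HEPES pH 8.0 with 25 mM NaCl, in 2.5 °C steps up to 60 °C. Signals were normalised to Cy3 before quenching and to control constructs. Melting temperature and folding enthalpy were obtained from bootstrapped two-state fits, combined by inverse-variance weighting across four replicates, and the fitted temperatures were then raised by 9.35 °C to match UV melts.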

[2] = melting temperature; fluorescence melt of hairpins on a sequencing array, two-state fit, raised by 9.35 °C to match UV melts; conditions: sodium 0.088 M
Procedure, shortened: as §1

GTCTTCGAAAGAAGCGAC ((((((....)))..)))
folding enthalpy [1]: -20 kcal/mol
Tm [2]: 44.7 °C

GTGTGTGGAAACACGCAC (((.(((....))).)))
folding enthalpy [1]: -40 kcal/mol
Tm [2]: 58.7 °C

GTATAAGCGAAAGCTTAC (((..(((....))))))
folding enthalpy [1]: -9.03 kcal/mol
Tm [2]: 33.8 °C

GGTTGCTCGAAAGAGACC (((..(((....))))))
folding enthalpy [1]: -13.4 kcal/mol
Tm [2]: 29.6 °C

GCTGTACGAAAGTAAAGC (((.(((....))).)))
folding enthalpy [1]: -30.2 kcal/mol
Tm [2]: 49.6 °C

GTATACGAAAGTACTTAC ((((((....)))..)))
folding enthalpy [1]: -13.5 kcal/mol
Tm [2]: 31.5 °C

GCCAAACCGAAAGGTGGC (((..(((....))))))
folding enthalpy [1]: -32 kcal/mol
Tm [2]: 55.4 °C

GAGTTACGAAAGTATCTC (((.(((....))).)))
folding enthalpy [1]: -26 kcal/mol
Tm [2]: 41.4 °C

GCAAAGCGAAAGCCGTGC (((..((....))..)))
folding enthalpy [1]: -11.4 kcal/mol
Tm [2]: 39.9 °C

GCGGCCGAAAGGCCCCGC ((((((....)))..)))
folding enthalpy [1]: -10.3 kcal/mol
Tm [2]: 48.1 °C

GAGCAAGGAAACTTGCTC (((((((....)))))))
folding enthalpy [1]: -40.4 kcal/mol
Tm [2]: 63.8 °C

GCTATGCGAAAGCGTTGC ((.(.((....)).).))
folding enthalpy [1]: -22.9 kcal/mol
Tm [2]: 48.9 °C

GCCTAGCGAAAGCCGGGC (((..((....))..)))
folding enthalpy [1]: -20.1 kcal/mol
Tm [2]: 57.1 °C

GCACCGCGAAAGCTTTGC (((..((....))..)))
folding enthalpy [1]: -12 kcal/mol
Tm [2]: 36.2 °C

GGATAGGAAACTATCC ((((((....))))))
folding enthalpy [1]: -30.5 kcal/mol
Tm [2]: 51.4 °C

GTGAGAGGAAACTCTCGC (.(((((....))))).)
folding enthalpy [1]: -27.2 kcal/mol
Tm [2]: 51.2 °C

GTCGGTCGAAAGACGAC (((.(((....))))))
folding enthalpy [1]: -29.2 kcal/mol
Tm [2]: 55.1 °C

GACCATGGAAACGTGGTC (((((.(....).)))))
folding enthalpy [1]: -42.7 kcal/mol
Tm [2]: 52.6 °C

GGAATCGGAAACGGTTTC (.((.((....)).)).)
folding enthalpy [1]: -26.3 kcal/mol
Tm [2]: 32.4 °C

GATCGAGTACTCGATC ((((((....))))))
folding enthalpy [1]: -43.4 kcal/mol
Tm [2]: 58.8 °C

GGAGCCGAAAGGCATCC ((((((....))).)))
folding enthalpy [1]: -14.2 kcal/mol
Tm [2]: 53.8 °C

GATCTCAGGGGAGATC ((((((....))))))
folding enthalpy [1]: -34.4 kcal/mol
Tm [2]: 52.5 °C

GTATGCGAAAGCAGCTAC ((((((....)))..)))
folding enthalpy [1]: -13.4 kcal/mol
Tm [2]: 32.8 °C

GGTAACGGAAACGTTATC (.(((((....))))).)
folding enthalpy [1]: -24.5 kcal/mol
Tm [2]: 46.4 °C

GGACGACGAAAGTCTTCC (((.(((....))).)))
folding enthalpy [1]: -27.1 kcal/mol
Tm [2]: 48.9 °C

CGTTAGAAATAACG (((((....)))))
folding enthalpy [1]: -20.5 kcal/mol
Tm [2]: 37 °C

CGAACACGGAAACGTTCG (((..(((....))))))
folding enthalpy [1]: -32.4 kcal/mol
Tm [2]: 42.7 °C

GGTAGGGGAAACCCTACC (((((((....)))))))
folding enthalpy [1]: -44.1 kcal/mol
Tm [2]: 64.6 °C

GATCAGACCACTGATC ((((((....))))))
folding enthalpy [1]: -37.1 kcal/mol
Tm [2]: 49.4 °C

GTGCTAGGAAACTAACAC (((.(((....))).)))
folding enthalpy [1]: -27.7 kcal/mol
Tm [2]: 34.4 °C

GACACAGGAAACTGTGCC (.(((((....))))).)
folding enthalpy [1]: -14.9 kcal/mol
Tm [2]: 45 °C

GGTTCAGGAAACTGGACC (((.(((....))).)))
folding enthalpy [1]: -44.8 kcal/mol
Tm [2]: 50.7 °C

GGACCGCGAAAGCGATCC (((.(((....))).)))
folding enthalpy [1]: -27.9 kcal/mol
Tm [2]: 59 °C

ATCCGGAAACGGAT (((((....)))))
folding enthalpy [1]: -20.7 kcal/mol
Tm [2]: 52.8 °C

GATGACGGAAACGTCATC (((((((....)))))))
folding enthalpy [1]: -37.1 kcal/mol
Tm [2]: 67.5 °C

GATCGCCATCGCGATC ((((((....))))))
folding enthalpy [1]: -31.5 kcal/mol
Tm [2]: 65 °C

GATCGGTTTCCGATC ((((((...))))))
folding enthalpy [1]: -34.7 kcal/mol
Tm [2]: 59 °C

GTTGACCCGAAAGGGAAC (((..(((....))))))
folding enthalpy [1]: -14.3 kcal/mol
Tm [2]: 37.8 °C

GCTGTCGGAAACGATAGC (((.(((....))).)))
folding enthalpy [1]: -57.3 kcal/mol
Tm [2]: 53.4 °C

GATCAATGTGTTGATC ((((((....))))))
folding enthalpy [1]: -35 kcal/mol
Tm [2]: 50.4 °C

GCATGTGGAAACACGTGC (((.(((....))).)))
folding enthalpy [1]: -45.4 kcal/mol
Tm [2]: 55.6 °C

GCTGCAGGAAACCGCAAC (.(((.(....).))).)
folding enthalpy [1]: -14.6 kcal/mol
Tm [2]: 27.3 °C

GTATGCCGAAAGGCTAC (((.(((....))))))
folding enthalpy [1]: -13.1 kcal/mol
Tm [2]: 48.3 °C

GCGAGCGAAAGCTTACGC ((((((....)))..)))
folding enthalpy [1]: -20.6 kcal/mol
Tm [2]: 50.7 °C

GATCCATATATGGATC ((((((....))))))
folding enthalpy [1]: -44.1 kcal/mol
Tm [2]: 55 °C

GGTTTTGGAAACAAGACC (((.(((....))).)))
folding enthalpy [1]: -31.6 kcal/mol
Tm [2]: 42.8 °C
